Experimental data as given in ChEMBL document CHEMBL2331279, “Rational design and synthesis of 4-substituted 2-pyridin-2-ylamides with inhibitory effects on SH2 domain-containing inositol 5'-phosphatase 2 (SHIP2)” (Eur J Med Chem, 2013).

Tests used:
Mus musculus [1] = test: Toxicity in C57BL/6J mouse assessed as serum insulin level at 300 mg/kg, po bid for 12 to 13 days measured on day 15 (reference value: 0.25 +/-0.11 ng/ml); assay type: organism-based; parameters: dose 300 mg/kg, route oral; details: in vivo
Mus musculus [2] = test: Toxicity in C57BL/6J mouse assessed as food intake at 300 mg/kg, po bid for 12 to 13 days measured on day 10 (reference value: 3.72 +/-0.23 gms/day); assay type: organism-based; parameters: dose 300 mg/kg, route oral; details: in vivo
Mus musculus [3] = test: Toxicity in C57BL/6J mouse assessed as fasting plasma glucose level at 300 mg/kg, po bid for 12 to 13 days measured on day 15 (reference value: 78 +/-6 mg/dl); assay type: organism-based; parameters: dose 300 mg/kg, route oral; details: in vivo
[4] = target: T1, Phosphatidylinositol 3,4,5-trisphosphate 5-phosphatase 2 (Rattus norvegicus) (UniProt Q9WVR3); test: Inhibition of SHIP2 in TNF alpha-treated Sprague-Dawley rat cortical neuron assessed as potentiation of insulin-stimulated Akt phosphorylation at Thr308 at 10 uM treated for 15 mins after TNF alpha challenge for 3 days and prior to insulin stimulation measured after 5 mins by Western blot analysis relative to untreated control
T1 sequence (whole entry): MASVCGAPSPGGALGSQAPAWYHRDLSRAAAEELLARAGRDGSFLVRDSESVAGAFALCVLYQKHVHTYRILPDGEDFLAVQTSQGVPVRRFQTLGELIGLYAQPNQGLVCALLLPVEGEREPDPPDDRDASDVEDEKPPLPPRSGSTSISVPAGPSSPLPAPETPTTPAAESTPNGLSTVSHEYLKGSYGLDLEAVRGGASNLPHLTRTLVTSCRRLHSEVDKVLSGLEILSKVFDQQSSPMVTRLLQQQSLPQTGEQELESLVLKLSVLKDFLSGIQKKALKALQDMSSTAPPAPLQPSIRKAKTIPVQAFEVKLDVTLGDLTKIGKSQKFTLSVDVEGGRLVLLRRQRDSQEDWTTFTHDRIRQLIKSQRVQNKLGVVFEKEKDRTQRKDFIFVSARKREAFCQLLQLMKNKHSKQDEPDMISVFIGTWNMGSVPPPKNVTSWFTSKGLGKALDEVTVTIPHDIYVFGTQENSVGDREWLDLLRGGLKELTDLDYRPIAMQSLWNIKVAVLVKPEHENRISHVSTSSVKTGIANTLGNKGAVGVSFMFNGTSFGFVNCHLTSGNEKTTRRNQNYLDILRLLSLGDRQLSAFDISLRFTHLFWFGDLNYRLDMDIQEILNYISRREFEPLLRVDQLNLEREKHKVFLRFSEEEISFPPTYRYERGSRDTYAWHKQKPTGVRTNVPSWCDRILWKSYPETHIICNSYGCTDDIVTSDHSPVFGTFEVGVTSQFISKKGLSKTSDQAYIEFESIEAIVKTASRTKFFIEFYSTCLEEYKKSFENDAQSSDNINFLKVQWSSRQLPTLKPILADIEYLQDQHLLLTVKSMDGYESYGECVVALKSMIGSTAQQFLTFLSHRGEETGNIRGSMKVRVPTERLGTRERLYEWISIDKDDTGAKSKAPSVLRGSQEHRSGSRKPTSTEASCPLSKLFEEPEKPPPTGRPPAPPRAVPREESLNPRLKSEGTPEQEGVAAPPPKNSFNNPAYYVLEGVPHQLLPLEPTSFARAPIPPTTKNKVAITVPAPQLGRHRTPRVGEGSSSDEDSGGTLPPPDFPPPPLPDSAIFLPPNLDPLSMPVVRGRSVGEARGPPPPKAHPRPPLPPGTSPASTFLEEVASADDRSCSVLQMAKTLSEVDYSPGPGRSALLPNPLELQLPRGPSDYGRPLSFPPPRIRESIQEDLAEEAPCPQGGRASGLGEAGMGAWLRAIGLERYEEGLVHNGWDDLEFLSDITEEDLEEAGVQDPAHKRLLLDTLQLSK

Mus musculus [5] = test: Toxicity in db/db mouse assessed as body weight at 300 mg/kg, po bid for 12 to 13 days measured on day 10 (reference value: 39.2 +/-0.6 gms); assay type: organism-based; parameters: dose 300 mg/kg, route oral; details: in vivo
Mus musculus [6] = test: Toxicity in db/db mouse assessed as food intake at 300 mg/kg, po bid for 12 to 13 days measured on day 10 (reference value: 6.06 +/-0.36 gms/day); assay type: organism-based; parameters: dose 300 mg/kg, route oral; details: in vivo
Mus musculus [7] = test: Antidiabetic activity in db/db mouse assessed as serum insulin level at 300 mg/kg, po bid for 12 to 13 days measured on day 12 to 13 (reference value: 7.30 +/-1.10 ng/ml); assay type: functional
Mus musculus [8] = test: Toxicity in C57BL/6J mouse assessed as epididymal white adipose tissue weight at 300 mg/kg, po bid for 12 to 13 days measured on day 15 (reference value: 0.03 +/-0.0 gms); assay type: organism-based; parameters: dose 300 mg/kg, route oral; details: in vivo
Mus musculus [9] = test: Toxicity in C57BL/6J mouse assessed as effect on glucose tolerance at 300 mg/kg, po bid for 13 days by glucose tolerance test; assay type: organism-based; parameters: dose 300 mg/kg, route oral; details: in vivo, 312 h
In short: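 Male mice, 8 weeks old, dosed orally twice daily with 300 mg/kg in 0.5% methylcellulose, or vehicle, for 13 days (C57BL/6J) or 10 days (db/db). After a 6 h fast, glucose 2 g/kg given ip. Tail-vein blood sampled at set times and plasma glucose measured by glucometer. AUC calculated. Mean ± SE, n=5-8; ANOVA with Bonferroni test versus vehicle.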

fold change (FC) [4]	Structure (SMILES)	Activity (Mus musculus [1])	Activity (Mus musculus [2])	Activity (Mus musculus [3])	Activity (Mus musculus [5])	Activity (Mus musculus [6])	Activity (Mus musculus [7])	Activity (Mus musculus [8])	Activity (Mus musculus [9])
1.5	C[C@H](NC(=O)c1sccc1OCc1ccc(Cl)cc1)c1ccccc1	0.1 ng/mL	4.1 g/day	87 mg/dL	40.1 g	6.5 g/day	9.95 ng/mL	0.02 g	Non-toxic
2.2	O=C(Cc1c(F)cccc1F)Nc1cc(OCc2ccc(Cl)cc2)ccn1	0.21 ng/mL	3.94 g/day	88 mg/dL	39.4 g	5.34 g/day	6.86 ng/mL	0.02 g	Non-toxic
